We go through 21 molecules from ChEMBL document CHEMBL5252639, “Exploration of cytotoxic potential and tubulin polymerization inhibition activity of cis-stilbene-1,2,3-triazole congeners” (RSC Med Chem, 2023).

Test [1] relates to A549. The test is described as follows: Cytotoxicity against human A549 cells assessed as inhibition of cell growth measured for 24 hrs by MTT assay. It is filed as functional, cell-based. The note with it: A549, 24 h. The method, boiled down: (§1)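 Cells were kept at 37 °C with 5% CO2 in suitable medium with 10% FBS and 1% antibiotic-antimycotic, and passaged at 80-90% confluency using 0.25% trypsin/1 mM EDTA. They were seeded at 1×10^3–4×10^3 cells/well and attached overnight. Compounds came from 10 mM DMSO stocks diluted in medium and were applied for 24 h. MTT (0.5 mg/mL) was added for 4 h at 37 °C, formazan was dissolved in DMSO, and absorbance was read at 570 nm.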
(In general: Tetrazolium assays rely on reduction of a dye to a coloured formazan, in cell work by metabolically active cells.)

Test [2] deals with BT-474. Put plainly: Cytotoxicity against human BT-474 cells assessed as inhibition of cell growth measured for 24 hrs by MTT assay. As to conditions: BT-474, 24 h. It is filed as functional, cell-based. Put shortly: as §1
The subject of test [3] is B16-F10. The test is described as follows: Cytotoxicity against mouse B16-F10 cells assessed as inhibition of cell growth measured for 24 hrs by MTT assay. It is filed as functional, cell-based. The note with it: B16-F10, 24 h. Put shortly: as §1
Test [4] deals with HCT-116. Put plainly: Cytotoxicity against human HCT-116 cells assessed as inhibition of cell growth measured for 24 hrs by MTT assay. It is filed as functional, cell-based. The note with it: HCT-116, 24 h. The method, boiled down:
as §1

The target in test [5] is Tubulin (Homo sapiens) (UniProt P68371+Q9H4B7+P0DPH7+P68366+Q13509+Q71U36+P04350+Q3ZCM7+P07437+P68363+Q9BQE3+Q6PEY2+Q13885+Q9BVA1+Q9BUF5). Put plainly: Inhibition of tubulin polymerization in human HCT-116 cells at 3 uM measured after 1 hr relative to control. It is filed as cell-based.
Test [6] has as its system HCT-116. The test is described as follows: Induction of morphological change in human HCT-116 cells assessed as change in cell shape incubated for 24 hrs by phase contrast microscopic analysis. It is filed as functional, cell-based. As to conditions: dose 1.62-6.5 µM. Put shortly: (§2)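 HCT-116 plated at 1 × 10^6 cells/mL in RPMI + 10% FBS and allowed to adhere 24 h at 37 °C, 5% CO2. […] After 24 h, morphology imaged by phase-contrast microscopy at 20X.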

The subject of test [7] is HCT-116. The test is described as follows: Induction of morphological change in human HCT-116 cells assessed as cell rounding incubated for 24 hrs by phase contrast microscopic analysis. The note with it: dose 1.62-6.5 µM. It is filed as functional, cell-based. The method, boiled down:
as §2

Test [8] deals with HCT-116. The test is described as follows: Induction of morphological change in human HCT-116 cells assessed as cell detachment incubated for 24 hrs by phase contrast microscopic analysis. It is filed as functional, cell-based. Put shortly: as §2
In test [9] the test system is HCT-116. Put plainly: Induction of apoptosis in human HCT-116 cells assessed as horseshoe shaped nuclei measured for 24 hrs by DAPI staining based microscopic analysis. It is filed as functional, cell-based. As to conditions: dose 1.62-6.5 µM. The method, boiled down: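 Then PBS wash, 4% paraformaldehyde fixation 30 min, 0.1% Triton X permeabilisation 15 min, 1 µM DAPI 15 min, PBS wash. Imaged by fluorescence microscopy (ex 350/em 460 nm), 20X.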

In test [10] the test system is HCT-116. Put plainly: Induction of apoptosis in human HCT-116 cells assessed as viable cells at 0.55 uM measured after 24 hrs by Annexin V-FITC/propidium iodide staining based flow cytometry (reference value: 99.71%). It is filed as functional. The note with it: read-out: Activity.
In test [11] the test system is HCT-116. The test is described as follows: Induction of apoptosis in human HCT-116 cells assessed as early apoptotic cells at 0.55 uM measured after 24 hrs by Annexin V-FITC/propidium iodide staining based flow cytometry (reference value: 0.28%). It is filed as functional.
Test [12] deals with HCT-116. Put plainly: Induction of apoptosis in human HCT-116 cells assessed as late apoptotic cells at 0.55 uM measured after 24 hrs by Annexin V-FITC/propidium iodide staining based flow cytometry (reference value: 0.00%). It is filed as functional. For orientation: Flow cytometry measures light scatter and fluorescence of single cells or particles in a stream.
The subject of test [13] is HCT-116. Put plainly: Induction of apoptosis in human HCT-116 cells assessed as necrotic cells at 0.55 uM measured after 24 hrs by Annexin V-FITC/propidium iodide staining based flow cytometry (reference value: 0.00%). It is filed as functional.
Test [14] deals with HCT-116. The test is described as follows: Induction of cell cycle arrest in human HCT-116 cells assessed as accumulation of cells at G0/G1 phase at 0.55 uM […] by PI staining based flow cytometry analysis relative to control (reference value: 70.34%). It is filed as functional.
Test [15] deals with HCT-116. The test is described as follows: Induction of cell cycle arrest in human HCT-116 cells assessed as accumulation of cells at S phase at 0.55 uM measured after 24 hrs by PI staining based flow cytometry analysis relative to control (reference value: 5.55%).
Test [16] relates to HCT-116. Put plainly: Induction of cell cycle arrest in human HCT-116 cells assessed as accumulation of cells at G2/M phase at 0.55 uM measured after 24 hrs by PI staining based flow cytometry analysis relative to control (reference value: 15.61%).

Structures are written as SMILES. A value given as a limit tells only on which side of the number the result lay.

One may read the IC50 as the concentration at which inhibition is half-maximal. The inhibition is the share of the control response that was lost under treatment. A higher inhibition goes with a response far below the control.

In the case of `COc1ccc(/C=C(/C(=O)OCc2cn(CC(=O)c3ccc(Cl)c(Cl)c3)nn2)c2ccc(OC)c(OC)c2)cc1OC`, the IC50 turned out to be 37 µM in test [1], 47.5 µM in test [2], 29.6 µM in [3] and 26.5 µM in [4].
On to `COc1ccc(/C=C(/C(=O)OCc2cn(Cc3ccc([N+](=O)[O-])cc3)nn2)c2ccc(OC)c(OC)c2)cc1OC`, for which the IC50 in test [1] worked out at 36.8 µM; in test [2] it was 28.4 µM; in [3], 17.5 µM; in test [4], 35 µM.
In the case of `COc1ccc(/C=C(/C(=O)OCc2cn(Cc3ccccc3F)nn2)c2ccc(OC)c(OC)c2)cc1OC`, the IC50 in test [1] is 29.2 µM; in test [2], 26.2 µM; in test [3], 17.4 µM; in [4] it was 22.1 µM.
As to `COc1ccc(/C=C(/C(=O)OCc2cn(Cc3ccccc3[N+](=O)[O-])nn2)c2ccc(OC)c(OC)c2)cc1OC`, the IC50 in test [1] came to 41 µM; in test [2], 40.8 µM; in test [3], 39.5 µM; in [4] it was 38.1 µM.
As to `COc1ccc(/C=C(/C(=O)OCc2cn(CC(=O)c3ccc(C)cc3)nn2)c2ccc(OC)c(OC)c2)cc1OC`, the IC50 is 41.7 µM in test [1], 40.7 µM in [2], more than 50 µM in test [3] and 33.4 µM in test [4].
Consider `COc1ccc(/C=C(/C(=O)OCc2cn(Cc3ccc(F)cc3)nn2)c2ccc(OC)c(OC)c2)cc1OC`, for which the half-inhibitory concentration (IC50) turned out to be 28.9 µM in test [1], 17.1 µM in [2], 2.37 µM in test [3] and 21.6 µM in [4].
Take `COc1ccc(C(=O)Cn2cc(COC(=O)/C(=C/c3ccc(OC)c(OC)c3)c3ccc(OC)c(OC)c3)nn2)cc1`: the IC50 was 41.9 µM in test [1], 47.5 µM in test [2], 14.1 µM in test [3] and 18 µM in test [4].
Take `COc1ccc(/C=C(/C(=O)OCc2cn(CC(=O)c3ccccc3)nn2)c2ccc(OC)c(OC)c2)cc1OC`: the IC50 was 38.2 µM in test [1], 16.2 µM in [2], 40.2 µM in test [3] and 23.5 µM in [4].
Take `COc1ccc(C(=O)Cn2cc(COC(=O)/C(=C/c3ccc(OC)c(OC)c3)c3ccc4c(c3)OCO4)nn2)cc1`: the IC50 in test [1] is 31.3 µM; in test [2], more than 50 µM; in [3], 37.7 µM; in test [4], more than 50 µM.
Molecule `CC(=O)O[C@H]1C(=O)[C@@]2(C)[C@H]([C@H](OC(=O)c3ccccc3)[C@]3(O)C[C@H](OC(=O)[C@H](O)[C@@H](NC(=O)c4ccccc4)c4ccccc4)C(C)=C1C3(C)C)[C@]1(OC(C)=O)CO[C@@H]1C[C@@H]2O` yielded an inhibition in test [5] of 49.5%.
For the molecule `COc1ccc(/C=C(/C(=O)OCc2cn(CC(=O)c3ccccc3)nn2)c2ccc3c(c2)OCO3)cc1OC`, the IC50 in test [1] is 30.8 µM; in test [2] it was more than 50 µM; in test [3] it was 30.9 µM; in [4], more than 50 µM.
On to `COc1cc2c(c(OC)c1OC)-c1ccc(OC)c(=O)cc1[C@@H](NC(C)=O)CC2` [COLCHICINE], for which the results for the IC50 in test [1], in test [2] and in test [4] were 0.89 µM, 12.5 µM and 0.55 µM, respectively. The Activity result is “Dose-Dependent Effect” in test [6]; “Dose-Dependent Effect” in [7]; “Dose-Dependent Effect” in [8]; “Dose-Dependent Effect” in test [9]; 10.32% in [11]; 61.81% in test [12]. For the same molecule, the Activity was 6.78% in test [13], 54.45% in test [14], 6.61% in test [15] and 40.57% in [16]. Moreover, the viability at 0.55 µM in test [10] came to 31.1%.
Consider `COc1ccc(/C=C(/C(=O)OCc2cn(Cc3cccc(Cl)c3)nn2)c2ccc(OC)c(OC)c2)cc1OC`, for which the IC50 is more than 50 µM in test [1], more than 50 µM in [2], 22.8 µM in test [3] and 21.2 µM in [4].
Regarding `COc1ccc(/C=C(/C(=O)OCc2cn(Cc3ccccc3)nn2)c2ccc(OC)c(OC)c2)cc1OC`, the IC50 was found to be 32.7 µM in [1], 14.9 µM in test [2], 16.1 µM in test [3] and 20.2 µM in [4].
For `COc1ccc(/C=C(/C(=O)OCc2cn(CC(=O)c3ccc(Cl)cc3)nn2)c2ccc(OC)c(OC)c2)cc1OC`, the IC50 in [1] was 38.6 µM; in test [2] it was more than 50 µM; in [3] it was more than 50 µM; in test [4], 31.9 µM.
As for `COc1ccc(/C=C(/C(=O)OCc2cn(CC(=O)c3ccc(Cl)cc3)nn2)c2ccc3c(c2)OCO3)cc1OC`, the IC50 in test [1] was 37.3 µM; in [2], more than 50 µM; in test [3] it was 28.9 µM; in test [4], more than 50 µM.
As for `COc1ccc(/C=C(/C(=O)OCc2cn(Cc3ccc(C)cc3)nn2)c2ccc(OC)c(OC)c2)cc1OC`, the IC50 in test [1] came to 12.4 µM; in test [2] it was 12.4 µM; in test [3], 1.73 µM; in test [4], 21.1 µM.
Take `COc1ccc(/C=C(/C(=O)OCc2cn(Cc3cc(C)ccc3C)nn2)c2ccc(OC)c(OC)c2)cc1OC`: the IC50 in test [1] was more than 50 µM; in [2] it was 20.1 µM; in [3] it was 40.8 µM; in [4], 49.9 µM.
In the case of `COc1ccc(/C=C(/C(=O)OCc2cn(CC(=O)c3ccc(Br)cc3)nn2)c2ccc(OC)c(OC)c2)cc1OC`, the IC50 in test [1] is 42.9 µM; in test [2], more than 50 µM; in [3], more than 50 µM; in test [4], 35.8 µM.
Turning to `COc1ccc(/C=C(/C(=O)OCc2cn(Cc3ccc(Br)cc3)nn2)c2ccc(OC)c(OC)c2)cc1OC`, the IC50 in test [1] is 15.2 µM; in test [2], 20.7 µM; in [3], 1.53 µM; in test [4], 25.3 µM.
As to `COc1ccc(/C=C(/C(=O)OCc2cn(CC(=O)c3ccc(Cl)c(Cl)c3)nn2)c2ccc3c(c2)OCO3)cc1OC`, the concentration for half-maximal inhibition (IC50) in test [1] is 25.5 µM; in [2], more than 50 µM; in [3] it was 41.6 µM; in [4], more than 50 µM.
